Experimental data published in ChEMBL document CHEMBL2311523, “Identification of novel chromenone derivatives as interleukin-5 inhibitors” (Eur J Med Chem, 2013).
pIC50: −log10 of the molar value.

Key:
[1] = molecular target: T1, Interleukin-5 (Mus musculus) (UniProt P04401); experiment: Inhibition of IL-5 in mouse pro-B Y16 cells at 30 uM after 48 hrs by WST1 assay; assay type: cell-based
T1 sequence (whole entry): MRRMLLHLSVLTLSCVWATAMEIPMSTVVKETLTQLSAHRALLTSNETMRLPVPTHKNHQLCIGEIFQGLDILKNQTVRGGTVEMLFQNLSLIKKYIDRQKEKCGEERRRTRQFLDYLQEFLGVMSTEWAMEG
Procedure, shortened: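 IL-5-dependent mouse pro-B Y16 cells were stimulated with 3 units/mL mIL-5 and incubated 48 h with or without compound. Cell metabolism was read by WST-1 tetrazolium reduction as an index of IL-5-driven proliferation.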

[2] = Inhibition of IL-5 in mouse pro-B Y16 cells after 48 hrs by WST1 assay

inhibition [1]	pIC50 [2]	SMILES
42.7%	–	O=C(/C=C/c1coc2cccc(OCC3CCCCC3)c2c1=O)c1ccc(C(F)(F)F)cc1
11.8%	–	O=C(/C=C/c1coc2cccc(OCC3CCCCC3)c2c1=O)c1ccc([N+](=O)[O-])cc1
93.8%	–	O=c1c(/C=C/C(O)c2ccc([N+](=O)[O-])cc2)coc2cccc(OCC3CCCCC3)c12 (racemic)
9.2%	–	N#Cc1ccc(C(=O)/C=C/c2coc3cccc(OCC4CCCCC4)c3c2=O)cc1
21.3%	–	COc1cccc2occ(/C=C/C(O)c3ccc(O)cc3)c(=O)c12 (racemic)
93.9%	–	O=c1c(/C=C/C(O)c2ccccc2)coc2cccc(OCC3CCCCC3)c12 (racemic)
93.2%	–	O=c1c(/C=C/C(O)c2ccc(F)cc2)coc2cccc(OCC3CCCCC3)c12 (racemic)
15.4%	–	O=C(/C=C/c1coc2cccc(OCC3CCCCC3)c2c1=O)c1ccc(F)cc1
94.4%	–	N#Cc1ccc(C(O)/C=C/c2coc3cccc(OCC4CCCCC4)c3c2=O)cc1 (racemic)
99.2%	–	CC(C)(C)c1ccc(C(=O)/C=C/c2coc3cccc(OCC4CCCCC4)c3c2=O)cc1
93.5%	–	O=c1c(/C=C/C(O)c2ccc(Cl)cc2)coc2cccc(OCC3CCCCC3)c12 (racemic)
9.3%	–	COc1ccc(C(=O)/C=C/c2coc3cccc(OCC4CCCCC4)c3c2=O)cc1
20.6%	–	CC(C)COc1cccc2occ(/C=C/C(O)c3ccc(O)cc3)c(=O)c12 (racemic)
32.3%	–	COc1cccc2occ(/C=C/C(=O)c3ccc(O)cc3)c(=O)c12
93.6%	–	COc1ccc(C(O)/C=C/c2coc3cccc(OCC4CCCCC4)c3c2=O)cc1 (racemic)
99%	–	O=C(/C=C/c1coc2cccc(OCC3CCCCC3)c2c1=O)c1ccc(O)cc1
17.2%	–	O=C(/C=C/c1coc2cccc(OCC3CCCCC3)c2c1=O)c1ccccc1
87.5%	–	CC(C)COc1cccc2occ(/C=C/C(=O)c3ccc(O)cc3)c(=O)c12
46.3%	–	O=C(/C=C/c1coc2cccc(OCC3CCCCC3)c2c1=O)c1ccc(Cl)cc1
92.7%	–	O=c1c(/C=C/C(O)c2ccc(C(F)(F)F)cc2)coc2cccc(OCC3CCCCC3)c12 (racemic)
57.5%	–	Cc1ccc(C(=O)/C=C/c2coc3cccc(OCC4CCCCC4)c3c2=O)cc1
92.7%	–	O=c1c(/C=C/C(O)c2ccc(O)cc2)coc2cccc(OCC3CCCCC3)c12 (racemic)
15.7%	–	CC(C)(C)c1ccc(C(O)/C=C/c2coc3cccc(OCC4CCCCC4)c3c2=O)cc1 (racemic)
–	5.24	O=c1c(-c2ccc(O)cc2)coc2cccc(OCC3CCCCC3)c12
93.2%	–	Cc1ccc(C(O)/C=C/c2coc3cccc(OCC4CCCCC4)c3c2=O)cc1 (racemic)
